# Tests used:
# [1] = Volume of distribution at steady state in dog at 1.09 mg/kg, iv and 10.9 mg/kg, po; type: ADME, organism-based, Canis lupus familiaris; conditions: in vivo, read-out: Vdss
# Summary of the method: (§1)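 Male animals (n = 3) dosed at 1.09 mg/kg iv and 10.9 mg/kg p.o.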
# [2] = Tmax in dog at 1.09 mg/kg, iv and 10.9 mg/kg, po; type: ADME, organism-based, Canis lupus familiaris; conditions: in vivo; summary of the method: as §1
# [3] = Cmax in monkey at 20 mg/kg, po; type: ADME, organism-based, Macaca mulatta; design: dose 20 mg/kg, route oral; conditions: rhesus monkey, in vivo
# Summary of the method: (§2)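 Oral dose of 20 mg/kg given to both sexes: males (n = 2) and females (n = 2).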
# [4] = Tmax in guinea pig at 10.9 mg/kg, po; type: ADME, organism-based, Cavia porcellus; design: dose 10.9 mg/kg, route oral; conditions: in vivo
# Summary of the method: (§3)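 Single oral dose of 10.9 mg/kg to male animals, n = 3.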
# [5] = AUC in monkey at 20 mg/kg, po; type: ADME, organism-based, Macaca mulatta; design: dose 20 mg/kg, route oral; conditions: rhesus monkey, plasma; summary of the method: as §2
# [6] = Oral bioavailability in dog at 10.9 mg/kg; type: ADME, organism-based, Canis lupus familiaris; conditions: in vivo; summary of the method: as §1
# [7] = AUC in dog at 1.09 mg/kg, iv and 10.9 mg/kg, po; type: ADME, organism-based, Canis lupus familiaris; conditions: plasma; summary of the method: as §1
# [8] = AUC in guinea pig at 10.9 mg/kg, po; type: ADME, organism-based, Cavia porcellus; design: dose 10.9 mg/kg, route oral; conditions: plasma; summary of the method: as §3
# [9] = Cmax in guinea pig at 10.9 mg/kg, po; type: ADME, organism-based, Cavia porcellus; design: dose 10.9 mg/kg, route oral; conditions: in vivo; summary of the method: as §3
# [10] = Tmax in monkey at 20 mg/kg, po; type: ADME, organism-based, Macaca mulatta; design: dose 20 mg/kg, route oral; conditions: rhesus monkey, in vivo; summary of the method: as §2
# [11] = Cmax in dog at 1.09 mg/kg, iv and 10.9 mg/kg, po; type: ADME, organism-based, Canis lupus familiaris; conditions: in vivo; summary of the method: as §1
# [12] = Total body clearance in dog at 1.09 mg/kg, iv and 10.9 mg/kg, po; type: ADME, organism-based, Canis lupus familiaris; conditions: in vivo; summary of the method: as §1
smiles,measurement,setting,value
COc1cccc(CNC(=O)c2nc3scc(COCc4ccc(C(=O)[O-])cc4)c3c(=O)[n-]2)c1.[Na+].[Na+],Vd,[1],0.395 L/kg
same,Tmax,[2],2 h
same,Cmax,[3],6610 ng/mL
same,Tmax,[4],0.67 h
same,AUC,[5],82400 ng·h/mL
same,bioavailability,[6],29%
same,AUC,[7],27100 ng·h/mL
same,AUC,[8],8360 ng·h/mL
same,Cmax,[9],1440 ng/mL
same,Tmax,[10],3 h
same,Cmax,[11],2440 ng/mL
same,clearance,[12],1.85 mL/min/kg

# From ChEMBL document CHEMBL3352418 (Bioorg Med Chem, 2014)
